Reference: the RNAGym collection of RNA variant scans (doi:10.1126/science.aae0568)
Fewer inactive variants are shown than the library holds.

B1: tRNA (parent)
chain: GUUCCGUUGGCGUAAUGGUAACGCGUCUCCCUCCUAAGGAGAAGACUGCGGGUUCGAGUCCCGUACGGAACG

Variants of: B1
Test: yeast fitness relative to wild type (ratio to wild type); higher = fitter; tRNA-Arg(CCU), competitive growth, 37 C, YPD
How it was run: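 Amplicons of the tRNA-Arg(CCU) gene were sequenced, 100-nucleotide paired-end, from the start population and from each end population of a pooled yeast competition. The competition, in six parallel replicates, lasted 24 hours in YPD at 37°C. Fitness relative to wild type was calculated from changes in genotype frequencies. Genotypes had to have ≥ 100 starting reads, and estimates < 0.5 were set to 0.5.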

Row | Variant | yeast fitness
1 | G6C U8A G51A | ≤ 0.5
2 | G6C C49G | 0.776
3 | G6C A15U C60G C66U | ≤ 0.5
4 | G6A C29G G38C A40G A45C | ≤ 0.5
5 | G6C C30U U59G C61A | 0.575
6 | G6C G17A C30U A42C G52C G63A A65U | ≤ 0.5
7 | G6A A43G | 0.801
8 | G6A G10C C29U C61A C62U A65U A69C | ≤ 0.5
9 | G6C G48C | 0.837
10 | G6A U19A U53A | ≤ 0.5
11 | G6C U16G C27U | ≤ 0.5
12 | U7A A69C | 0.794
13 | G6C G51A G58A | 0.652
14 | U7A C24G C29G C30U A40C A65U | 0.59
15 | G6A U13C A14U C30U A69U | ≤ 0.5
16 | G6C U28G | 0.644
17 | G6A A45C | 0.738
18 | G6C C31A A65G C66U | 0.594
19 | U7A C11G A36U A57C | ≤ 0.5
20 | G6C C22A G41A G44C C49U | ≤ 0.5
21 | G6C C24A C46G | 0.59
22 | G6A A36U C66U | 0.536
23 | G6C A20G C22A C31G | ≤ 0.5
24 | G6A C24U C29G C49A | 0.575

Row | Variant | yeast fitness
25 | G6A U35A A40U G41C C49A | ≤ 0.5
26 | G6C C33U G52A | ≤ 0.5
27 | G6A U32A | 0.809
28 | G6C A37G A43C C62U | ≤ 0.5
29 | G6A C22U C31G | ≤ 0.5
30 | G6A A21C U28A C62U | ≤ 0.5
31 | G6A G17A U32C | ≤ 0.5
32 | G6A G9A A36C A37U G51A C62G | ≤ 0.5
33 | U7A A15C C27A U47C | ≤ 0.5
34 | G6C C24U G38C A40G | ≤ 0.5
35 | G6A A37G | 0.722
36 | G6A C22U U53G | 0.653
37 | U7A A15U A40G G48A G68C | ≤ 0.5
38 | G6C A15G G56C | ≤ 0.5
39 | G6C U8C G58C | 0.685
40 | G6C A14G A20C C31A U64A G67A | ≤ 0.5
41 | G6A A21C U47A G56A | ≤ 0.5
42 | G6A G9C A14C C27A C31U C34A A42C C46G | ≤ 0.5
43 | G6A U13A C46G | ≤ 0.5
44 | G6C C11G A21G C29G A40C | ≤ 0.5
45 | U7A C22A C31G U32G A42G G52A | ≤ 0.5
46 | U7A C11A G18A C31U C34U U47C C49A G56A A57U | ≤ 0.5
47 | G6A C29U G50C U53C A57U C61G | ≤ 0.5
48 | G6A C24A G38A G39C | ≤ 0.5

Row | Variant | yeast fitness
49 | U7A A14U U16C A42U | ≤ 0.5
50 | U7A A20G C46G G67C A69C | ≤ 0.5
51 | G6C C22U C30A C49U G52C | 0.683
52 | G6A C30U A65C A69G A70U | ≤ 0.5
53 | U7A A36C | 0.512
54 | G6C U7C G9C | ≤ 0.5
55 | G6A C24U | 0.733
56 | G6A C22G C33A A36C A43G C55G | ≤ 0.5
57 | G6A C11G | 0.738
58 | G6A C31U U32C G67C | 0.593
59 | G6C A45G G58A | 0.607
60 | G6C G56A G67A | 0.588
61 | G6A U16A G25C | 0.644
62 | G6A C27U A45C U59C C62U | ≤ 0.5
63 | U7A A15G G23C C33G G63A | ≤ 0.5
64 | G6A A21G C55U C66U | ≤ 0.5
65 | G6C A37G A40U A45C | 0.702
66 | G6C G50C C62G C66U | 0.673
67 | G6C C30A A45G C55G A57U C62G U64C | ≤ 0.5
68 | G6A A57U G58A A65U | ≤ 0.5
69 | U7A A40G | 0.73
70 | U7A A42C | 0.775
71 | G6C C22U C24G C27U C29A C30U C31G G58A | ≤ 0.5
72 | G6C U28C A36C G51A C66A | ≤ 0.5

Row | Variant | yeast fitness
73 | G6A C24G C31G C34U | ≤ 0.5
74 | G6C G23A A70U | ≤ 0.5
75 | G6C A45C | 0.614
76 | G6A C27U A57U | 0.544
77 | G6A A21G C24G A37U | ≤ 0.5
78 | G6A C22G U47A | ≤ 0.5
79 | G6C A37C G51A G52A U53C C62A | 0.561
80 | G6C A36U G39A | ≤ 0.5
81 | G6C C22G A37U A43G C62G | 0.509
82 | G6A A40U | 0.823
83 | G6A C11A A15G C49G G51C | ≤ 0.5
84 | G6C C24U C49U G56C | 0.52
85 | G6A C62A A70C | 0.636
86 | U7A A14G | 0.709
87 | U7A A20G G23A U26G C66A | ≤ 0.5
88 | G6U C27U G56A C61U | ≤ 0.5
89 | G6A G17C C31A A36U | 0.53
90 | G6A G52C | 0.635
91 | G6C C11U A21C | 0.671
92 | G6C A15U G23C C31G G41C G48C A69U | 0.562
93 | G6A U26G A36U | ≤ 0.5
94 | G6A U8C U19A U53C | ≤ 0.5
95 | G6C C46G A57G C62U C66U | ≤ 0.5
96 | G6C A36U A65U | ≤ 0.5

Row | Variant | yeast fitness
97 | U7A A20G G41A A42C G50C A70G | ≤ 0.5
98 | U7A A36G C60A | 0.533
99 | G6C U13C C24G C34U U53C C55G C62A | ≤ 0.5
100 | G6A U54G | 0.611
101 | G6C A14C C24U C29A G39C | ≤ 0.5
102 | U7A A42G C55G A57C | ≤ 0.5
103 | G6A C11A A36G C61U C66U | ≤ 0.5
104 | G6C G10C A69C | 0.589
105 | G6A G10C C34U A40C | ≤ 0.5
106 | G6C G38A | 0.84
107 | G6A C24G U35A C46U G51C C55U A65C | ≤ 0.5
108 | G6A C30U U35C | ≤ 0.5
109 | G6C G39A | 0.86
110 | G6A C31U A36G | ≤ 0.5
111 | G6A C29U C31U C33G U35C | ≤ 0.5
112 | G6A G9C G44C C66U | ≤ 0.5
113 | G6A G44A A69C | 0.576
114 | G6A U26C C62U | ≤ 0.5
115 | U7A A15U A40G | ≤ 0.5
116 | G6C C60U | 0.712
117 | G6A U8C A20C C27U | ≤ 0.5
118 | G6C C11G C33U | ≤ 0.5
119 | U7A A20C C29U C33G | 0.638
120 | G6C U32C A36C | ≤ 0.5

Row | Variant | yeast fitness
121 | G6A U13G | 0.731
122 | G6C C34G | 0.717
123 | G6C C22A A57U | ≤ 0.5
124 | G6A G12A C22A | 0.603
125 | G6A U26G G48A C61U | 0.684
126 | G6A C31U C55U | 0.571
127 | G6C C11G C27U A42G | ≤ 0.5
128 | G6C A37U C49U A69U | 0.585
129 | U7A A20C A21G G23A | 0.65
130 | G6A U19C A20U C22U C27G | ≤ 0.5
131 | U7A A42U A45G A57C A69U | ≤ 0.5
132 | G6C C11G A14U C22U G44A C55A G63A | ≤ 0.5
133 | U7A C11G C27U A37C G51C G67U | 0.504
134 | G6A U19A U53A C60A A69U | ≤ 0.5
135 | G6C C60G A65U | ≤ 0.5
136 | G6A C62A | 0.873
137 | U7A C11U A36U A57C | ≤ 0.5
138 | G6A C11U A43U C62G C66A A69C | ≤ 0.5
139 | G6A G12C U16C A21U G63C G67A | ≤ 0.5
140 | G6A A20U C62U A65G | ≤ 0.5
141 | G6C U7G C24U C27A A57G | ≤ 0.5
142 | G6A G18C A37C C60G A65G | ≤ 0.5
143 | G6A C33G C55G C61G | ≤ 0.5
144 | G6C A40C A45C | ≤ 0.5

Row | Variant | yeast fitness
145 | U7A A20G G23A G44A G52C | ≤ 0.5
146 | G6A G9C C11G G25A C34U G68A | ≤ 0.5
147 | G6A U19G A42G | ≤ 0.5
148 | G6C U7C C27U | ≤ 0.5
149 | G6A G10A U26A C27U C29A A65G G68C | ≤ 0.5
150 | G6A G44A G56A | 0.649
151 | G6A U8A A14C A21U A40G | ≤ 0.5
152 | U7A A20G C31U A57C G67C | ≤ 0.5
153 | G6A G44A U59A A69U | ≤ 0.5
154 | G6A U8C A14U | 0.564
155 | G6A U54A C62U A65G G68A | 0.548
156 | G6C G23A C34G | ≤ 0.5
157 | G6C G56A C60G | ≤ 0.5
158 | G6C A57U | 0.663
159 | G6A C29G A43U | ≤ 0.5
160 | G6A C62U C66A | 0.548
161 | G6C U7C G9C A65G | ≤ 0.5
162 | U7A A14U A15C U32C C46U G51C | ≤ 0.5
163 | G6A A37G C60G A70U | ≤ 0.5
164 | G6A C11U A21C U28A C62U | ≤ 0.5
165 | U7A A20C G25A G68C | ≤ 0.5
166 | G6A C22G | 0.702
167 | G6C U13C G50A | ≤ 0.5
